Measurements as given in ChEMBL document CHEMBL1143246, “Design and synthesis of bicyclic pyrimidinones as potent and orally bioavailable HIV-1 integrase inhibitors” (J Med Chem, 2008).

What was measured:
Liver microsomes [1] = assay: Metabolic stability in human liver microsomes in presence of NADPH and UDPGA; assay type: ADME, Microsome
Outline: (§1)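 Multiple time points over 1 h: compound 1 µM with liver microsomes 1 mg/mL, in the presence of both UDPGA and NADPH; degradation followed by LC/MS/MS.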

Cytochrome P450 2D6 = Cytochrome P450 2D6 (Homo sapiens, UniProt P10635); assay: Inhibition of CYP2D6; assay type: ADME
Cytochrome P450 2D6, sequence (P10635 whole entry): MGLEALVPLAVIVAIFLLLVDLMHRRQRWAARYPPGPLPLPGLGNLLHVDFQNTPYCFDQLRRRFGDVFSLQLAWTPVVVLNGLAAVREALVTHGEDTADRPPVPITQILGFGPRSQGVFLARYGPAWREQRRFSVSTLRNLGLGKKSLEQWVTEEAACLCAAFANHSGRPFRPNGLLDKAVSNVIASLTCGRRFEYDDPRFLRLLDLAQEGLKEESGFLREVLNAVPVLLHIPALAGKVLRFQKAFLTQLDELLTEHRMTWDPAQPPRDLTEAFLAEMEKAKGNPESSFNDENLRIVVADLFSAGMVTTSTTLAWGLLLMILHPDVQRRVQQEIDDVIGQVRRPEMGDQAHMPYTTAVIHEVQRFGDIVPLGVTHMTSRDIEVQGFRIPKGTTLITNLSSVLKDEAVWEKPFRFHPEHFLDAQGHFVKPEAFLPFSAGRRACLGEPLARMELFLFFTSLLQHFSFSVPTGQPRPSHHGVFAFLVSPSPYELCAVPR

[2] = Plasma clearance in rat at 3 mg/kg, iv or 10 mg/kg, po; assay type: ADME, organism-based
[3] = molecular target: T1, DNA polymerase alpha catalytic subunit (Homo sapiens, UniProt P09884); assay: Inhibition of human DNA polymerase alpha
T1 sequence (P09884 whole entry): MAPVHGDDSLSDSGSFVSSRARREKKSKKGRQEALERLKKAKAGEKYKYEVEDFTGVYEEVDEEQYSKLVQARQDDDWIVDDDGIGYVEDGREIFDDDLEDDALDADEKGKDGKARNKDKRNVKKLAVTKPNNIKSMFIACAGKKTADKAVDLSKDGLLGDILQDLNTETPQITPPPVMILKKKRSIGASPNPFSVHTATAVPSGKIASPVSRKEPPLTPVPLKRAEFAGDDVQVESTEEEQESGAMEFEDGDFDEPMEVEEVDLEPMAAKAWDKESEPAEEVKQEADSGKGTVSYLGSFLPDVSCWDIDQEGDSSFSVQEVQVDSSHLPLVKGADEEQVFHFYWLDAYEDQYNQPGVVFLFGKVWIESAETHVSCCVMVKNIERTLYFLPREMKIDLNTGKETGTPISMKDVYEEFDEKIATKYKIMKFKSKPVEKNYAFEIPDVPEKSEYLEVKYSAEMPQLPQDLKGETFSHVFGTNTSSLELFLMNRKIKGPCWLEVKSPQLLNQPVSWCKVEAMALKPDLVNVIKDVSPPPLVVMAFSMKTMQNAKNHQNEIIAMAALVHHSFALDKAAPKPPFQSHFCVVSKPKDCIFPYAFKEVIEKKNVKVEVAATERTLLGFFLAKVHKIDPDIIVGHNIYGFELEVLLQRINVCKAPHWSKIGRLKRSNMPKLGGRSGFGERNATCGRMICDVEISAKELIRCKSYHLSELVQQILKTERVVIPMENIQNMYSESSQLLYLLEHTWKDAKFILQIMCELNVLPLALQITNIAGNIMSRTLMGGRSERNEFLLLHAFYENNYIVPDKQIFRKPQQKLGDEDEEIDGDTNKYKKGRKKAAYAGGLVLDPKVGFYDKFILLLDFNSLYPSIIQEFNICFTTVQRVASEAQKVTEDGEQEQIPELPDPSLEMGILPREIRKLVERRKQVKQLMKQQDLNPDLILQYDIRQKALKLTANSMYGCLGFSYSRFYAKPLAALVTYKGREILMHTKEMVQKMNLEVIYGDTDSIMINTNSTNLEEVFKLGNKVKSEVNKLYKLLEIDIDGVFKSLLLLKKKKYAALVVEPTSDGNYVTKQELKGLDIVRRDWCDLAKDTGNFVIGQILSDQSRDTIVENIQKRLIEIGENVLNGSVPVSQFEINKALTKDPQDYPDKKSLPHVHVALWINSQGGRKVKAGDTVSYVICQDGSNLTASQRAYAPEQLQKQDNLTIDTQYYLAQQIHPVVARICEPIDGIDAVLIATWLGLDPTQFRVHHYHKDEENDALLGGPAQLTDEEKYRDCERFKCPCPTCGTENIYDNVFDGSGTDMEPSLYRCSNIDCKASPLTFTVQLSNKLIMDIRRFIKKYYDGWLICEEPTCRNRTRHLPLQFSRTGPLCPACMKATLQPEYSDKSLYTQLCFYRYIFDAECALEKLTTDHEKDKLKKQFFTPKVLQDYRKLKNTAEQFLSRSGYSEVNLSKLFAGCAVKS

Cytochrome P450 2C19 = Cytochrome P450 2C19 (Homo sapiens, UniProt P33261); assay: Inhibition of CYP2C19; assay type: ADME
Cytochrome P450 2C19, sequence (P33261 whole entry): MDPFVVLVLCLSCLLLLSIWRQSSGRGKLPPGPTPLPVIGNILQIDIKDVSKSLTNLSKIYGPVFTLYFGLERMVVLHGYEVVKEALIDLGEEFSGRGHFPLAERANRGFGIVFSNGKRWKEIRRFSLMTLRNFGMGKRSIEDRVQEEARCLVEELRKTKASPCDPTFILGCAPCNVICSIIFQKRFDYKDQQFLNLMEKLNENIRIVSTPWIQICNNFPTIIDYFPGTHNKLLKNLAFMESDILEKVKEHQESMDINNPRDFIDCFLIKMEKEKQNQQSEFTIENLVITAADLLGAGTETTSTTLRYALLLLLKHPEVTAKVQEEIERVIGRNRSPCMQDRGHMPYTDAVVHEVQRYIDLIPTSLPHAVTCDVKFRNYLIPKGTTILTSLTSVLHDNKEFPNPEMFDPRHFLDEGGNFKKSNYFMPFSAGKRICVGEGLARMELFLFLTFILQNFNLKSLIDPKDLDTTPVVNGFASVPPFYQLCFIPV

Canis familiaris [4] = assay: Oral bioavailability in dog at 2 mg/kg; assay type: ADME, organism-based, Canis lupus familiaris; settings: in vivo
Outline: (§2)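 In vivo PK: iv dosing in DMSO/PEG400/H₂O mixtures, oral dosing as methylcellulose suspension. Half-life was taken after iv dosing; AUC and Cmax after po dosing.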

[5] = Half life in rhesus monkey at 2 mg/kg, iv; assay type: ADME, organism-based, Macaca mulatta; parameters: dose 2 mg/kg, route intravenous; settings: in vivo
Outline: (§3)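 Rhesus dosed 2 mg/kg iv in DMSO; oral arm 10 mg/kg as 0.5% methylcellulose suspension; plasma clearance and iv half-life.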

[6] = system: Human immunodeficiency virus 1; assay: Antiviral activity against HIV1 in human MT4 cell assessed as inhibition of virus spread in presence of 50% normal human serum; assay type: functional; settings: Human immunodeficiency virus 1, MT4; read-out: CIC95
Outline: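 Spread of HIV-1 infection in MT-4 human T-lymphoid cell culture with 50% normal human serum; CIC95 is the concentration inhibiting spread by ≥95%; mean of at least three independent experiments.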

[7] = Inhibition of HIV-RNase-H; parameters: species or system Human immunodeficiency virus
[8] = Cmax in rhesus monkey at 10 mg/kg, po; assay type: ADME, organism-based, Macaca mulatta; parameters: dose 10 mg/kg, route oral; settings: in vivo
[9] = Plasma clearance in rhesus monkey at 2 mg/kg, iv or 10 mg/kg, po; assay type: ADME, organism-based, Macaca mulatta; outline: as §3
[10] = Oral bioavailability in rhesus monkey at 10 mg/kg; assay type: ADME, organism-based, Macaca mulatta; settings: in vivo
[11] = Cmax in dog at 2 mg/kg, po; assay type: ADME, organism-based, Canis lupus familiaris; parameters: dose 2 mg/kg, route oral; settings: in vivo; outline: as §2
[12] = molecular target: Voltage-gated inwardly rectifying potassium channel KCNH2 (Homo sapiens, UniProt Q12809); assay: Inhibition of human ERG
Voltage-gated inwardly rectifying potassium channel KCNH2, sequence (Q12809 whole entry): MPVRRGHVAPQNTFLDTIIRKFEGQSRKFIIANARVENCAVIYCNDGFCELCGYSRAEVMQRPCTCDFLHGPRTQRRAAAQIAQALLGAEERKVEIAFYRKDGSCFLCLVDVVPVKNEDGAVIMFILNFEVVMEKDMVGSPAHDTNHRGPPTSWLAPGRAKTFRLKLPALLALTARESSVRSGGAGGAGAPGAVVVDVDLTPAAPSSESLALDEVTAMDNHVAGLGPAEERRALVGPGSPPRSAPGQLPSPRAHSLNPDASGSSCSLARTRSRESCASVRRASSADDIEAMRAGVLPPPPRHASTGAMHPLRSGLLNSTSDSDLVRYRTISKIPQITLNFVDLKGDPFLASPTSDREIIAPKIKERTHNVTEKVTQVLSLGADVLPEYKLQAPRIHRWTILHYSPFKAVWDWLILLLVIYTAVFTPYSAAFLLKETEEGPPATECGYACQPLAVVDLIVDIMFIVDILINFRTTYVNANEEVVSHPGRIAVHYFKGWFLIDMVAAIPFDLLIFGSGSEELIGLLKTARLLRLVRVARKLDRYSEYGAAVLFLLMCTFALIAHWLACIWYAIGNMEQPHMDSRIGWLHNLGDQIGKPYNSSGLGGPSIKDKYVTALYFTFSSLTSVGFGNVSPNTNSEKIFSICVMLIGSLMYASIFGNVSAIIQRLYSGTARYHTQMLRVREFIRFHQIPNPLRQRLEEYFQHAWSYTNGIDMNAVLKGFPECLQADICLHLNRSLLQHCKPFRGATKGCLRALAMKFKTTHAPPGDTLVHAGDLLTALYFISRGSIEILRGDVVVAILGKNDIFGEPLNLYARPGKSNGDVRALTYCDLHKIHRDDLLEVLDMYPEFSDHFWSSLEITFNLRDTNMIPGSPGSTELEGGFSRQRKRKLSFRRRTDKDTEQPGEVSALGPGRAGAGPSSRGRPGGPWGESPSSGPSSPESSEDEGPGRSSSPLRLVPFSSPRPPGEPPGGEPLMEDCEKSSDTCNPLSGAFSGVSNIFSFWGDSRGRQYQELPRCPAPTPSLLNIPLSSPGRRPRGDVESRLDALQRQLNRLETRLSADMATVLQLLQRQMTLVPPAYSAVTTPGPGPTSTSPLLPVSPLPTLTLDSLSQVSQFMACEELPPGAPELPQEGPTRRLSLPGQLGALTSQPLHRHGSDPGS

[13] = Half life in rat at 3 mg/kg, iv; assay type: ADME, organism-based; parameters: dose 3 mg/kg, route intravenous; settings: in vivo; outline: as §2
[14] = system: Human immunodeficiency virus 1; assay: Antiviral activity against HIV1 in human MT4 cell assessed as inhibition of virus spread in presence of 10% fetal bovine serum; assay type: functional; settings: Human immunodeficiency virus 1, MT4; read-out: CIC95
Outline: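 Spread of HIV-1 infection in MT-4 human T-lymphoid cell culture with 10% fetal bovine serum; CIC95 is the concentration inhibiting spread by ≥95%; mean of at least three independent experiments.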

Homo sapiens = species: Homo sapiens; assay: Protein binding in human plasma; settings: read-out: PPB (converted)
[15] = Oral bioavailability in rat at 10 mg/kg; assay type: ADME, organism-based; settings: in vivo; outline: as §2
[16] = Protein binding in dog plasma; assay type: ADME, cell-free, Canis lupus familiaris; settings: read-out: PPB (converted)
Outline: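 Plasma protein binding measured by ultrafiltration after incubation at 37 °C for 1 h.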

[17] = Volume of distribution at steady state in rhesus monkey at 2 mg/kg, iv or 10 mg/kg, po; settings: in vivo, read-out: Vdss
[18] = Protein binding in rat plasma; assay type: ADME, cell-free; settings: read-out: PPB (converted)
Outline: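 Plasma protein binding was measured by ultrafiltration after a 1 h incubation of compound in plasma at 37 °C.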

Canis familiaris [19] = assay: AUC in dog at 2 mg/kg, po; assay type: ADME, organism-based, Canis lupus familiaris, Plasma; parameters: dose 2 mg/kg, route oral; settings: in vivo; outline: as §2
[20] = Volume of distribution at steady state in rat at 3 mg/kg, iv or 10 mg/kg, po; assay type: ADME, organism-based; settings: in vivo, read-out: Vdss
Outline: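 Rats received 3 mg/kg intravenously in DMSO/PEG400/H₂O (20%-60%-20%) and 10 mg/kg orally as a 1% methylcellulose suspension. Volume of distribution was derived from the plasma profiles.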

[21] = Half life in dog at 1 mg/kg, iv; assay type: ADME, organism-based, Canis lupus familiaris; parameters: dose 1 mg/kg, route intravenous; settings: in vivo; outline: as §2
[22] = Inhibition of recombinant HIV1 integrase strand transfer activity
[23] = Volume of distribution at steady state in dog at 1 mg/kg, iv or 2 mg/kg, po; settings: in vivo, read-out: Vdss
[24] = AUC in rat at 10 mg/kg, po; settings: plasma
[25] = AUC in rhesus monkey at 10 mg/kg, po; assay type: ADME, organism-based, Macaca mulatta; parameters: dose 10 mg/kg, route oral; settings: plasma
[26] = Cmax in dog at 4 mg/kg, po; assay type: ADME, organism-based, Canis lupus familiaris; parameters: dose 4 mg/kg, route oral; settings: in vivo; outline: as §2
DNA polymerase beta = DNA polymerase beta (Homo sapiens, UniProt P06746); assay: Inhibition of human DNA polymerase beta
Liver microsomes [27] = assay: Metabolic stability in rat liver microsomes in presence of NADPH and UDPGA; assay type: ADME, Microsome; outline: as §1
Cytochrome P450 2C9 = Cytochrome P450 2C9 (Homo sapiens, UniProt P11712); assay: Inhibition of CYP2C9; assay type: ADME
Cytochrome P450 2C9, sequence (P11712 whole entry): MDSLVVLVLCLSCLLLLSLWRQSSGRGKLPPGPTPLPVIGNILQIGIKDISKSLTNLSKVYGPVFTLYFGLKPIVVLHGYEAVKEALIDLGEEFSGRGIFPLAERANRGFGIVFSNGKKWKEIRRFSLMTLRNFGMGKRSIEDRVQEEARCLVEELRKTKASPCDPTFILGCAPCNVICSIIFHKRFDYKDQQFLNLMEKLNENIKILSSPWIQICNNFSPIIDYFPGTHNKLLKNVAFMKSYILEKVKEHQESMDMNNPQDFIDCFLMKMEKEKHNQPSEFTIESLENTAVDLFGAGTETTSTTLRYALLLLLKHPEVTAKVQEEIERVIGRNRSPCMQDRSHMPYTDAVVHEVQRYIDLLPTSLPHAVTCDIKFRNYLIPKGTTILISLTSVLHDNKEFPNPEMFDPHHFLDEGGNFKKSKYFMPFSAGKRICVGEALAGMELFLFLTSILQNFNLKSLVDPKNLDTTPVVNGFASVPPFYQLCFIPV

Cytochrome P450 3A4 = Cytochrome P450 3A4 (Homo sapiens, UniProt P08684); assay: Inhibition of CYP3A4; assay type: ADME
Cytochrome P450 3A4, sequence (P08684 whole entry): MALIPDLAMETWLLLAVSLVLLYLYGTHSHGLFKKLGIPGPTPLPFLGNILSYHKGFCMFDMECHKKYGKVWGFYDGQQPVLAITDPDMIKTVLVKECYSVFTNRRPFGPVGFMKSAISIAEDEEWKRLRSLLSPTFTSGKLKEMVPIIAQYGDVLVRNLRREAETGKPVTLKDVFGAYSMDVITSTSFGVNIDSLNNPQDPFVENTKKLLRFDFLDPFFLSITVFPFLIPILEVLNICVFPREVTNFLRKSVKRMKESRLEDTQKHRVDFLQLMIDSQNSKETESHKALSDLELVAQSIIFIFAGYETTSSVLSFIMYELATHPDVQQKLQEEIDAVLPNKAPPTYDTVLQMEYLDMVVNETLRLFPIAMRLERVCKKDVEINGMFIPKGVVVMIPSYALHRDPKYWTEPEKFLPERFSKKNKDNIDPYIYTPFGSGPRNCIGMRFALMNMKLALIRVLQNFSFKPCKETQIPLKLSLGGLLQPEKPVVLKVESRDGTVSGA

[28] = Inhibition of human DNA polymerase gamma
Liver = assay: Metabolic stability in dog liver microsomes in presence of NADPH and UDPGA; assay type: ADME, Canis lupus familiaris, Microsome; outline: as §1

CN(C)C(=O)C(=O)N(C)[C@H]1CCCCn2c1nc(C(=O)NCc1ccc(F)cc1)c(O)c2=O
Stability (Liver microsomes [1]): 3 µL/min/mg
IC50 (Cytochrome P450 2D6): > 100 µM
clearance [2]: 7 mL/min/kg
IC50 [3]: > 10 µM
IC50 (Cytochrome P450 2C19): > 100 µM
F (Canis familiaris [4]): 61%
half-life [5]: 156 min
IC95 [6]: 0.013 µM
IC50 [7]: > 50 µM
Cmax [8]: 10 µM
clearance [9]: 8 mL/min/kg
bioavailability [10]: 31%
Cmax [11]: 25 µM
IC50 [12]: > 10 µM
half-life [13]: 444 min
IC95 [14]: 0.01 µM
fraction unbound (Homo sapiens): 0.19
bioavailability [15]: 64%
fraction unbound [16]: 0.24
Vd [17]: 0.7 L/kg
fraction unbound [18]: 0.06
AUC (Canis familiaris [19]): 31 µM·h
Vd [20]: 0.7 L/kg
half-life [21]: 126 min
IC50 [22]: 12 nM
Vd [23]: 0.9 L/kg
AUC [24]: 37 µM·h
AUC [25]: 14 µM·h
Cmax [26]: 27 µM
IC50 (DNA polymerase beta): > 10 µM
Stability (Liver microsomes [27]): 11 µL/min/mg
IC50 (Cytochrome P450 2C9): 75 µM
IC50 (Cytochrome P450 3A4): > 100 µM
IC50 [28]: > 10 µM
Stability (Liver): 4 µL/min/mg
